FLuc inh counter – Photinus pyralis luciferase inhibition counter-screen | P08659 | inhibition, % at 10 µM | ATPLite firefly luciferase biochemical luminescence, 10 min | 200,000 tested, 1.5% active;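 active = inhibition above about 50% when tested at 10 µM, limit read from the data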
Target sequence (P08659 whole entry, looked up): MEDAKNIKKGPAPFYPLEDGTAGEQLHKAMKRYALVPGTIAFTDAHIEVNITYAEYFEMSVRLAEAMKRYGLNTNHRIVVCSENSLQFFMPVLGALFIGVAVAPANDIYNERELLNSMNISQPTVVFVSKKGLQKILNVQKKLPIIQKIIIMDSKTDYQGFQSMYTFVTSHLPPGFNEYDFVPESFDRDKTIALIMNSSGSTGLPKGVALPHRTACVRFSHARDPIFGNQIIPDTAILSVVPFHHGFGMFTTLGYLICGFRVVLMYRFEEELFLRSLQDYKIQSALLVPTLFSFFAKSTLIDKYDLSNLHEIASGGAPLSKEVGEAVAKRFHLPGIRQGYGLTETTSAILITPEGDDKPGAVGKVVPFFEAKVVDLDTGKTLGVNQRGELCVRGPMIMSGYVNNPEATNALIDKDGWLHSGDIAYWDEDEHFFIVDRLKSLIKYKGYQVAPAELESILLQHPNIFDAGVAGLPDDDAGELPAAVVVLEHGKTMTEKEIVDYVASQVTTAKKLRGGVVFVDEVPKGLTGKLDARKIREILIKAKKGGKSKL
TRAIL sens C8 – caspase-8 TRAIL sensitization. NB7+C8 cells + TRAIL, ATPlite viability luminescence. inhibition (viability loss, TRAIL sensitization), % at 10 µM. 360,000 tested, 1% active;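 active = compounds causing at least 50% loss of cell viability in the single-dose screen, relative to plate controls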
FLuc stim CS – firefly luciferase counter-screen for stimulation assays | activation factor at 10 µM | 200,000 tested, under 10 active | ATPlite luciferase biochemical, luminescence, 10 min; 0 = ATP-free wells, 1 = DMSO control | AID 1027;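 active = luciferase activation factor, scaled between plate controls, of at least 2 with compound at 10 µM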
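Assay system: Luciferase/luciferin reagent mix; Medium: PBS as buffer for the ATP substrate; Dosing: test compounds dosed from 2 mM stocks in 100% DMSO; Times: 10 min, room temperature; Signal: luminescence from luciferase reaction; Read-out: luciferase activation; Controls: No-ATP low control, compound-free enzyme-plus-ATP high control.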
PPC-1+TRAIL kill – PPC-1 cancer cell killing with TRAIL present. PPC-1 cells + TRAIL, ATPLite viability luminescence. cell killing (% activity), % at 4 µM or 5 µM. AID 1443. 220,000 tested, 0.41% active;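 active = cell killing above 50% in the first pass at 4 µM, then a duplicate retest at 5 µM averaging 50% or more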;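 also: plate controls were cells with TRAIL plus DMSO for no effect and medium-only wells lacking cells for full effect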
Starred values were filed as active, the others as inactive; · = not tested or not shown. Shown are actives, neighbours in structure and some others; about 1.5% of the full set was active somewhere.

SMILES	FLuc inh counter	TRAIL sens C8	FLuc stim CS	PPC-1+TRAIL kill
Cc1cc(C(=O)OCC(=O)NCc2ccco2)c(C)n1-c1ccc(F)cc1	-2	-11	1	12
CCCCn1c(/N=C/c2ccc3c(c2)OCO3)nc2ccccc21	28	7	0.7	2
Cc1noc(C)c1NC(=O)N(C)C[C@H]1OCc2cn(nn2)CCCC(=O)N([C@@H](C)CO)C[C@@H]1C	·	4	·	·
CNc1nnc(-c2ccc(N(C)C)cc2)s1	92*	73*	0.1	60*
O=C(N/N=C/c1ccccc1)c1[nH]ncc1Br	70*	27	0.3	12
O=C(CCN1CCCCC1)NNC(=O)C12CC3CC(CC(C3)C1)C2	-5	24	1.1	18
COc1ccc(C(=O)Nc2ccc(OCC(F)(F)C(F)F)c(C(F)(F)F)c2)cc1OC	-11	41	1.1	6
O=C(/C=C/c1ccc(Cl)cc1Cl)c1ccc[nH]1	52*	-3	0.5	2
Cn1c(=O)c(/C=C/c2ccccc2)nc2ccccc21	37	30	0.6	6
O=C(/C=C/c1ccc2c(c1)OCO2)Nc1c(C(=O)O)[nH]c2ccccc12	91*	52*	0.1	50
Fc1ccc(-c2ncc3ccccn23)cc1	4	0	1	20
C/C(=N\NS(=O)(=O)c1ccccc1)c1cc(Cl)cc(Cl)c1O	-6	-2	1.1	19
CCOC(=O)CSc1nnc(-c2ccc(Cl)cc2Cl)o1	56*	13	0.4	21
CCOc1ccc(C(=O)Nc2ccc3c(c2)OCCO3)cc1	·	55*	·	·
O=c1/c(=C/c2ccccn2)sc2nc3ccccc3n12	76*	54*	0.2	22
COc1ccc(-c2c(NC(=O)CC(C)C)n(C)c3ccccc3c2=O)cc1OC	·	13	·	·
COc1ccc2[nH]c3c(=O)n(CCCCC(=O)NCCC(C)C)c(=S)[nH]c3c2c1	-5	-9	1.1	18
CC1(C)N=C(N)N=C(N)N1c1ccc(Oc2ccc(Cl)cc2)c(Cl)c1	·	58*	·	·
Oc1ccccc1C=Nc1ccccc1-c1nc2ccccc2[nH]1	19	52*	0.8	3
O=C(/C=C/c1cccs1)Nc1scc(-c2ccccc2)c1C(=O)O	81*	30	0.2	12
O=C(C=Cc1ccc(Cl)s1)c1ccc(Cl)s1	·	-5	·	·
COc1ccc(-c2nnc(-c3ccc(N)cc3)o2)cc1	68*	29	0.3	-6
COc1cccc(CSc2nc3ccccc3[nH]2)c1	67*	31	0.3	35
O=[N+]([O-])c1ccc(N2CCN(Cc3ccccc3)CC2)c2c1no[n+]2[O-]	·	94*	·	·
COc1ccccc1N1CCN(S(=O)(=O)CCNC(=O)C2CC2)CC1	·	-12	·	·
SMILES	FLuc inh counter	TRAIL sens C8	FLuc stim CS	PPC-1+TRAIL kill
Cc1nn(-c2ccccc2)c(C)c1/C=N/NC(=O)c1ccccc1NS(=O)(=O)c1cccs1	5	0	0.9	20
CCOc1cc(/C=C/c2cc(C(=O)O)c3ccccc3n2)ccc1O	73*	37	0.3	22
COC(=O)c1ccc(/C=C/c2nc3ccccc3c(=O)[nH]2)cc1	·	53*	·	·
Cc1nc2cc(NC(=O)Nc3cccc([N+](=O)[O-])c3)ccc2n1C	·	59*	·	·
C[C@H](CO)N1C[C@H](C)[C@@H](CN(C)C(=O)NC2CCCCC2)Oc2c(NS(=O)(=O)c3ccccc3)cccc2C1=O	·	50*	·	·
COC(=O)c1nn(-c2ccc(Oc3ccccc3)cc2)c(=O)cc1O	-2	1	1	-9
COc1ccc(CN(C)C(=O)c2oc3ccccc3c2CSC)cc1F	·	1	·	·
C=CCn1c(SCC(=O)NC(=O)NC)nnc1C1CCCCC1	-3	7	1	4
COc1ccc(/C(N)=N/OC(=O)c2ccc3c(c2)OCO3)cc1	69*	12	0.3	20
Cn1c(C(=O)NCCC2=CCCCC2)cc2c(=O)n3ccccc3nc21	0	60*	1	19
Cc1ccc(NC(=O)Nc2cccs2)cc1	64*	28	0.4	15
CCOc1ccc(C2(C)NC(=O)N(CCN(C)C)C2=O)cc1 (configuration not stated)	·	-1	·	·
C/C(=N/NC(=O)c1cc2ccccc2cc1O)c1ccco1	·	55*	·	·
Cc1cc(C)c(C)c(S(=O)(=O)N2CCN(c3ncnc4ccccc34)CC2)c1C	·	55*	·	·
O=C(Nc1ccccc1N1CCN(c2ccccc2)CC1)c1ccccc1	-4	5	1	-14
O=C(N/N=C/c1c[nH]c2ccccc12)c1cc(-c2ccc(-c3ccccc3)cc2)n[nH]1	50*	45	0.5	26
C=C1C(=O)C23C(O)C1CCC2C12CCCC(C)(COC(C)=O)C1C(O)C3(O)OC2 (configuration not stated)	·	74*	·	·
COc1cccc(C(=O)/C=C/Nc2cc(C)ccc2O)c1	62*	55*	0.4	16
CCOC(=O)C1=C(C)OC(=Cc2ccc(OC)cc2)C1=O	·	70*	·	·
CN(c1ccccc1)S(=O)(=O)c1ccc(NC(=O)c2ccccc2)cc1	-2	-5	1	-3
CCOC(=O)Nc1ccc2c(c1)N(C(=O)N1CCN(C)CC1)c1ccccc1CC2	33	9	0.7	6
CC[n+]1c(/C=C/c2c[nH]c3ccccc23)ccc2cc(C)ccc21	16	·	0.8	92*
C#CCOCCOCCOCCNc1nc(N2CCN(C(=O)[C@H](CCC(=O)O)n3cc(CN)nn3)CC2)nc(N2CCN(C(=O)[C@H](CCCCN)n3cc([C@@H](N)CC(N)=O)nn3)CC2)n1	·	-11	·	·
COc1ccc(S(=O)(=O)Nc2cccc3c2O[C@H](CN(C)C(=O)Nc2c(C)noc2C)[C@@H](C)CN([C@H](C)CO)C3=O)cc1	·	1	·	·
O=C(CSc1ncnc2c1nnn2-c1ccc(F)cc1)NCC1CCCO1 (configuration not stated)	22	3	0.8	14
SMILES	FLuc inh counter	TRAIL sens C8	FLuc stim CS	PPC-1+TRAIL kill
CC1OC(CC(=O)O)CC2=C1C(=O)c1c(O)cccc1C2=O (configuration not stated)	·	92*	·	·
C[C@@H]1CN([C@@H](C)CO)C(=O)CCCn2cc(nn2)CO[C@H]1CN(C)S(=O)(=O)c1ccc(C#N)cc1	·	-4	·	·
O=C1CN(S(=O)(=O)c2cc(Br)ccc2Br)CCN1	·	0	·	·
Cc1ccsc1/C=N/Nc1nc2ccccc2s1	64*	25	0.4	21
CC(NCC(c1ccco1)N1CCCCC1)C(=O)NC1CCCC1 (configuration not stated)	74*	5	0.3	2
N/C(=N\OC(=O)c1ccc2c(c1)OCO2)c1ccc(Cl)cc1	84*	29	0.2	31
O=C(NC(=S)N1CCN(Cc2ccccc2)CC1)c1ccco1	-7	-10	1.1	13
Cc1cc(C)nc(NC(=O)/C=C/c2ccc3c(c2)OCO3)c1	71*	64*	0.3	56*
Cc1ccc(OCc2nc(-c3ccccn3)no2)cc1	33	21	0.7	10
CC(C)(C)c1ccc(C(=O)Nc2nnc(SCC(=O)NCC3CCCO3)s2)cc1 (configuration not stated)	·	94*	·	·
Cc1ccc(C2=NCCn3c2c2ccccc2[n+]3[O-])cc1	·	-12	·	·
O=C1C=C(N2CCCCC2)c2ccccc2C1=O	·	94*	·	·

Screening results from PubChem BioAssay.
